Laboratory results as given in ChEMBL document CHEMBL5113556, “Benzo[d]isoxazole Derivatives as Hypoxia-Inducible Factor (HIF)-1α Inhibitors” (ACS Med Chem Lett, 2022).
pIC50: −log10 of the molar value.

Experiments:
HEK-293T [1] = experiment: Cytotoxicity against HEK293T cells at 50 uM; type: toxicity, cell-based; conditions: human
Procedure, shortened: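 Cytotoxicity was read from the Renilla signal of the dual-luciferase reporter run in HEK293T cells (24 h transfection, then 24 h compound exposure) at concentrations up to 50 μM.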

[2] = molecular target: Hypoxia-inducible factor 1-alpha (Homo sapiens, UniProt Q16665); experiment: Inhibition of HIF-1alpha (unknown origin) transcriptional activity expressed in HEK293T cells co-transfected with renilla and HRE-firelfly luciferase incubated for 24 hrs by dual luciferase reporter gene assay; type: cell-based
Procedure, shortened: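 HEK293T cells were transfected for 24 h with HIF-1α (P2A), Renilla and HRE-firefly luciferase constructs, then exposed to test compounds for a further 24 h. The firefly signal (luciferin substrate) gave HIF-1 inhibition, normalized to the Renilla signal (coelenterazine substrate). Transcriptional activity was calculated by a formula given in the Supporting Information.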

HEK-293T [3] = experiment: Downregulation of VEGF mRNA expression in HEK293T cells measured after 24 hrs under hypoxia condition by RT-PCR analysis; conditions: Homo sapiens, dose 0.01-50 µM, DDE = dose-dependent effect
HEK-293T [4] = experiment: Downregulation of PDK1 mRNA expression in HEK293T cells measured after 24 hrs under hypoxia condition by RT-PCR analysis; conditions: Homo sapiens, dose 0.01-50 µM, DDE = dose-dependent effect
[5] = Downregulation of VEGF protein expression in HEK293T cells at 50 uM measured after 24 hrs under […] condition by Western blot analysis relative to control; type: functional, Homo sapiens, HEK-293T

Chain of Hypoxia-inducible factor 1-alpha (Q16665 whole entry): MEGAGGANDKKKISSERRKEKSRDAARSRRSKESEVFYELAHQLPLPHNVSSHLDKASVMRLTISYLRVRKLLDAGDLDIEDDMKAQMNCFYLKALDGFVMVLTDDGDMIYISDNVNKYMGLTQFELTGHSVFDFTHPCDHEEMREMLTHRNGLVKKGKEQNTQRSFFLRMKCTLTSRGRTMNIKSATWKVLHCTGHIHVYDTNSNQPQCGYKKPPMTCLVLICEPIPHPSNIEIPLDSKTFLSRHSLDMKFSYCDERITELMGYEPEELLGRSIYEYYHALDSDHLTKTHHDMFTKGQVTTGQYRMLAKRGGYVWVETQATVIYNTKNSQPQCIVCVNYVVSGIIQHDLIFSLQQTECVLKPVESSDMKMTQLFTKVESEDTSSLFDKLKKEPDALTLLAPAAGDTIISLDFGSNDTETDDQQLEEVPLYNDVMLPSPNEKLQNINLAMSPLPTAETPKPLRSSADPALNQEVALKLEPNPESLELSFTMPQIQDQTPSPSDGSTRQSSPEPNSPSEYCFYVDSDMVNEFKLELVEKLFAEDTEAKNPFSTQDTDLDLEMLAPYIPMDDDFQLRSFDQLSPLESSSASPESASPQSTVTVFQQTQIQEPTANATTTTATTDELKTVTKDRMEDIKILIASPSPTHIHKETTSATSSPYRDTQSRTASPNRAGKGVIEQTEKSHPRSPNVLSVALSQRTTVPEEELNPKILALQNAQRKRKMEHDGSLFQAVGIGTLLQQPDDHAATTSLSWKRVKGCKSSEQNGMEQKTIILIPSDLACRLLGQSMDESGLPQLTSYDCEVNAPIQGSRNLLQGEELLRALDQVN

Compound | Activity (HEK-293T [1]) | pIC50 [2] | Activity (HEK-293T [3]) | Activity (HEK-293T [4]) | Activity [5] [%]
O=C(Nc1noc2ccccc12)c1ccccc1 | Non-Toxic |  |  |  | 
COc1cccc(NC(=O)c2noc3ccccc23)c1 | Non-Toxic | 6.77 |  |  | 
O=C(Nc1ccc(Cl)cc1)c1noc2ccccc12 | Non-Toxic | 7.39 |  |  | 
O=C(Nc1ccc2ccccc2c1)c1noc2ccccc12 | Non-Toxic | 7.12 |  |  | 
O=C(Nc1cccc(Cl)c1)c1noc2ccccc12 | Non-Toxic | 6.60 |  |  | 
O=C(NC1CCCCC1)c1noc2ccccc12 | Non-Toxic | 5.27 |  |  | 
O=C(NCc1ccccc1)c1noc2ccccc12 | Non-Toxic |  |  |  | 
O=C(Nc1ccccc1)c1ccon1 | Non-Toxic |  |  |  | 
COC(=O)c1ccc(O)c(NC(=O)COc2ccc(C34CC5CC(CC(C5)C3)C4)cc2)c1 | Non-Toxic | 5.59 |  |  | 
COc1ccc(NC(=O)c2noc3ccccc23)cc1 | Non-Toxic | 7.40 |  |  | 
O=C(Nc1ccccc1Cl)c1noc2ccccc12 | Non-Toxic | 5.64 |  |  | 
O=C(Nc1ccccn1)c1noc2ccccc12 | Non-Toxic | 6.03 |  |  | 
CN(C)c1cccc(NC(=O)c2noc3ccccc23)c1 | Non-Toxic | 5.13 |  |  | 
O=C(c1noc2ccccc12)N1CCCCC1 | Non-Toxic |  |  |  | 
COC(=O)c1cccc(NC(=O)c2noc3ccccc23)c1 | Non-Toxic | 6.70 |  |  | 
CN(C)c1ccccc1NC(=O)c1noc2ccccc12 | Non-Toxic |  |  |  | 
COc1ccccc1NC(=O)c1noc2ccccc12 | Non-Toxic | 5.26 |  |  | 
O=C(Nc1ccccc1)c1noc2ccccc12 | Non-Toxic | 6.51 |  |  | 
CCn1c2ccccc2c2cc(NC(=O)c3noc4ccccc34)ccc21 | Non-Toxic | 6.09 |  |  | 
O=C(Nc1cccc(-c2ccccc2)c1)c1noc2ccccc12 | Non-Toxic | 5.77 |  |  | 
O=C1CCCc2cc(NC(=O)c3noc4ccccc34)ccc21 | Non-Toxic | 6.19 |  |  | 
O=C(Nc1ccc2scnc2c1)c1noc2ccccc12 | Non-Toxic | 7.38 |  |  | 
CN(C)c1ccc(NC(=O)c2noc3ccccc23)cc1 | Non-Toxic | 7.62 | Dde | Dde | 
CC(=O)c1cccc(NC(=O)c2noc3ccccc23)c1 | Non-Toxic | 6.19 |  |  | 
O=C(Nc1ccncc1)c1noc2ccccc12 | Non-Toxic | 5.00 |  |  | 
O=C(Nc1cccc([N+](=O)[O-])c1)c1noc2ccccc12 | Non-Toxic | 6.32 |  |  | 
CC(=O)c1ccc(NC(=O)c2noc3ccccc23)cc1 | Non-Toxic | 7.62 | Dde | Dde | 20
